EBI2 antag: EBI2 receptor antagonists, beta-arrestin recruitment, primary screen, cell-based, luminescence, 7a,25-OHC stimulation, uHTS; AID 651636, 2012; inhibition, % at 5 µM; G-protein coupled receptor 183 (Homo sapiens), P32249; 360,000 tested, 0.81% active; 7a,25-OHC stimulated; in the data active = inhibition above about 38%;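 also: enzyme fragment complementation signal reports receptor beta-arrestin coupling in cells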
CXCR6 block: CXCR6 receptor inhibitors, primary screen, cell-based, beta-arrestin, luminescence, CHO-K1 PathHunter, 1536-well. inhibition, % at 20 µM. C-X-C chemokine receptor type 6 (Homo sapiens), O00574. 360,000 tested, 0.36% active; in the data active = inhibition above about 34%, passing the limit was not always enough;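 also: antagonist mode with CXCL16 agonist at 10 nM final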
Target sequence (O00574 whole entry, looked up): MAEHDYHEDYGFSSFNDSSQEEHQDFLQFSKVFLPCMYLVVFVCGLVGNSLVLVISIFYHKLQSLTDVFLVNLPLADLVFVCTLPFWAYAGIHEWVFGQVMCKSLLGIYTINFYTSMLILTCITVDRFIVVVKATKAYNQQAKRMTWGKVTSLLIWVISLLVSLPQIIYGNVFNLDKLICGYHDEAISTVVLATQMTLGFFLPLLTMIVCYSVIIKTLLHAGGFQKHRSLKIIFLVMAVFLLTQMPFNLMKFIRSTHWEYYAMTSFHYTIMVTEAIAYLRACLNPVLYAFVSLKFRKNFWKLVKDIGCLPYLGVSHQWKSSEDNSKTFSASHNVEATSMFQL
CCR6 antag: CCR6 receptor antagonists, primary screen, cell-based, CHO-K1, luminescence, beta-arrestin, uHTS; C-C chemokine receptor type 6 (Homo sapiens), P51684; CHO-K1 CCR6 PathHunter beta-arrestin, CCL20-stimulated; inhibition, % at 20 µM; 340,000 tested, 0.49% active;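 active = compounds whose inhibition of the agonist-driven luminescence signal at 20 µM reaches about 50%, limit read from the data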;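 also: cells stimulated with CCL20 at 14 nM final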
Target sequence (P51684 whole entry, looked up): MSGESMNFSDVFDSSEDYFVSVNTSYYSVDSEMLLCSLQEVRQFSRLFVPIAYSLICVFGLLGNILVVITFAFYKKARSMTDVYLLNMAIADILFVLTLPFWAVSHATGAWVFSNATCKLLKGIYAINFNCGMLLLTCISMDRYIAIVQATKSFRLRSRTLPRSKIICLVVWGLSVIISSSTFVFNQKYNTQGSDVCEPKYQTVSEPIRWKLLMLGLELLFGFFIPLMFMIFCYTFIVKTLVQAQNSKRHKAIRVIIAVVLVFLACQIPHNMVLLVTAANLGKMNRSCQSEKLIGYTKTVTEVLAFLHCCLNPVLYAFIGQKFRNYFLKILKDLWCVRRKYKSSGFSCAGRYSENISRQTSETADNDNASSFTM
APJ antag: antagonists of human apelin receptor APJ, primary screen, CHO-K1 cells, beta-arrestin complementation, luminescence | P35414 | inhibition, % at 20 µM | 330,000 tested, 0.32% active;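 active = inhibition above about 40% at 20 µM, limit read from the data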;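 also: cells challenged with 10 nM apelin-13 agonist together with compound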
Beta2AR agonist: beta2AR agonists driving receptor internalization, primary screen, cell-based, FAP fluorogen, flow cytometry | Beta-2 adrenergic receptor (Homo sapiens), P07550 | Am2.2-beta2AR cells | response, % (test concentration not listed) | 340,000 tested, 0.43% active | AID 504454, 2011;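 active = response above a set limit, near 3 SD of response in nonfluorescent compounds, cut at about 42% in these data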
APJ agonist: agonists of human apelin receptor APJ, primary screen, CHO-K1 cells, PathHunter beta-arrestin, luminescence; P35414; 0% DMSO wells, 100% apelin; activation, % at 20 µM; 330,000 tested, 0.11% active; AID 2520, 2010;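 active = activation more than six SD over the plate average, tested at 20 µM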
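Test system: CHO-K1 APJ beta-arrestin complementation cell line. Amount: cell density 1000 per well. Controls: DMSO negative, 10 nM Apelin-13 positive. Signal: luminescent beta-gal fragment complementation, chemiluminescent substrate. Read-out basis: agonist-driven arrestin binding to APJ. Timing: compound stimulation 90 min at 25 °C, detection 60 min.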
Each line names hits and unclear results; the compound was inactive in the other large screens. A selection: hits, their analogues and other compounds. The true share with any hit is near 1.8%.

O=C1CC(c2ccccc2)CC(=O)N1c1ccc(C(F)(F)F)cc1	none
O=c1c2c(-c3ccccc3)csc2nc2c3ccccc3c(NCCN3CCOCC3)nn12	Beta2AR agonist 107 (no result: APJ antag, APJ agonist)
CCN1CN(Cc2ccco2)CNC1=S	Beta2AR agonist 48
COc1ccc(-c2csc(-n3ncc(-c4ccccn4)c3N)n2)cc1	none
CC1(O)CC(c2ccc(Cl)cc2)=NN1C(=O)c1ccc(Cl)cc1 (centres undefined)	CCR6 antag 57
O=C(C[C@H]1C[C@H](C(=O)N2CCCCC2)[C@@]2(CCc3ccccc3)c3[nH]c4cc(-c5ccco5)ccc4c3CCN2C1=O)NCCN1CCOCC1	Beta2AR agonist 42 (no result: APJ antag, APJ agonist)
COc1cc(NC(=O)CCC(=O)N2CCN(S(=O)(=O)c3ccc(C)cc3)CC2)cc(OC)c1	none (no result: APJ antag, APJ agonist)
O=C(Nc1ccccc1SC(=O)c1ccccc1)c1ccccc1	none (no result: CCR6 antag, APJ antag, Beta2AR agonist, APJ agonist)
Cc1cc2cc(C=O)c(Cl)nc2cc1C	Beta2AR agonist 48
C=CCOc1cccc(C(=O)N2CCCC(CCC(=O)NCc3ccccc3F)C2)c1 (centres undefined)	none
Cc1ccc(O)c(N=Nc2nccs2)c1	CXCR6 block 52 (no result: CCR6 antag)
CC(O)(c1ccc(Cl)cc1)C(c1ccccc1)c1ccccn1 (centres undefined)	none (no result: APJ antag, APJ agonist)
CCCOCc1ccc(O)c2ncccc12	EBI2 antag 46
O=C1C(Cl)=C(Nc2ccccc2)C(=O)c2ccccc21	CCR6 antag 53 (no result: APJ antag, APJ agonist)
CCN(Cc1ccccc1)c1ccc(/C=N/N=C(N)N)cc1	Beta2AR agonist 63
CCN(CC)CCOc1ccc(/C(=C(\Cl)c2ccccc2)c2ccccc2)cc1	Beta2AR agonist 60
Cc1[nH]c2ccccc2c1/C=N/Nc1ccccc1[N+](=O)[O-]	APJ antag 43.1
C[C@@H]1COC(=O)[C@@H](NC(=O)OCC2c3ccccc3-c3ccccc32)C/C=C\C[C@@H](CC(=O)N(CCO)Cc2ccccc2)C(=O)N1	none
O=C(NCc1cccnc1)/C(=C\c1ccc(-c2ccc(Br)cc2)o1)S(=O)(=O)c1ccccc1	EBI2 antag 62
CCOc1cc(C=O)cc(Br)c1OCC(=O)NCCc1ccccc1	none
O=C1c2cccc([N+](=O)[O-])c2C(=O)N1CCO	none
COc1cccc(-n2c(N)c(C(=O)Nc3c(C)n(C)n(-c4ccccc4)c3=O)c3nc4ccccc4nc32)c1	Beta2AR agonist 66
Cc1ccc2c(c1)C(=O)C(=O)N2CCOc1ccccc1	CCR6 antag 51.3
Cc1ccnc(NS(=O)(=O)c2cc(C(F)(F)F)ccc2Cl)c1	none (no result: EBI2 antag, CXCR6 block, CCR6 antag, Beta2AR agonist)
Cc1[nH]c2ccccc2c1/C=N/NS(=O)(=O)c1ccccc1	none
CCN1C(=O)C(O)(CC(=O)/C=C/C=C/c2ccccc2)c2ccccc21 (centres undefined)	none
O=C1C(F)=CC(COC(c2ccccc2)(c2ccccc2)c2ccccc2)OC1n1cc(F)c(=O)[nH]c1=O (centres undefined)	CXCR6 block 66.7, CCR6 antag 99.0, Beta2AR agonist 87.2 (no result: APJ antag, APJ agonist)
COc1cc(C)c2c(c1OC)C(=O)CC2	none (no result: APJ antag, APJ agonist)
COc1cc(/C=C2/C(=O)ON=C2c2ccccc2)ccc1O	CCR6 antag 55, Beta2AR agonist 42
Cc1ccc2c(c1)c1ccc3c(c1n2C)C(=O)C=CC3=O	CXCR6 block 60, CCR6 antag 106, Beta2AR agonist 93
Cc1cc(C(=O)N/N=C/c2cc([N+](=O)[O-])ccc2O)c2ccccc2n1	EBI2 antag 49
CC(=O)N(CCc1ccccc1)Cc1cc2ccc(C)c(C)c2[nH]c1=O	none
O=C(c1cc2ccccc2oc1=O)N1CCN(Cc2ccc3c(c2)OCO3)CC1	none
C=CCOc1cccc(C(=O)/C=C2/C(=O)Nc3ccccc32)c1	EBI2 antag 84, Beta2AR agonist 78
CNc1cc(-c2cccc(N(C)C)c2)ncn1	none (no result: CCR6 antag, APJ antag, Beta2AR agonist, APJ agonist)
CC1(C)CC(=O)C(C(C2=C(O)CC(C)(C)CC2=O)c2ccc(Br)s2)C(=O)C1 (centres undefined)	none
CC(OC(=O)CCc1c[nH]c2ccccc12)C(=O)c1ccccc1 (centres undefined)	none
Cc1cccn2c(=O)c3cc(C(=O)NCCN4CCOCC4)c(=N)n(CCc4ccccc4)c3nc12	none
CN(CCO)c1ccc(C=NNc2ccc([N+](=O)[O-])cc2S(=O)(=O)Nc2ccccc2C(=O)O)cc1	CCR6 antag 62 (no result: Beta2AR agonist)
Cc1cc(C(=O)N/N=C/c2cc(N=Nc3ccccc3)ccc2O)n[nH]1	CCR6 antag 61 (no result: APJ antag, APJ agonist)
COC(=O)c1ccccc1NC(=O)Cn1nnc(-c2ccc3c(c2)OCO3)n1	none
CCN(CC)C(=O)c1[nH]cnc1C(=O)NC1CCN(C(=O)OC(C)(C)C)CC1	none
CCC1(CC)Cc2ccccc2-c2nc(NN)[nH]c(=O)c21	CCR6 antag 50
Nc1ccc(C(=O)N/N=C\c2cc(N=Nc3cccc4ccccc34)ccc2O)cc1	CCR6 antag 59 (no result: Beta2AR agonist)
CCC(=O)N1CCC1(C)C(=O)Nc1ccccc1 (centres undefined)	none (no result: CCR6 antag, APJ antag, Beta2AR agonist, APJ agonist)
O=C(/C=C/C=C/c1ccccc1)CC1(O)C(=O)N(CCc2ccccc2)c2ccccc21 (centres undefined)	Beta2AR agonist 93
Cc1ccccc1CN1C(=O)/C(=C\c2ccc(C(=O)NCCN3CCOCC3)cc2)Sc2ccccc21	none
COc1ccc(C(C(=O)NC2CCCCC2)N(C(=O)CCl)c2ccc(C)cc2)cc1 (centres undefined)	Beta2AR agonist 44
COC(=O)N/N=C/c1cc(N=Nc2ccccc2Cl)ccc1O	CCR6 antag 58
O=C(CCCOc1ccccc1)N1CCN(S(=O)(=O)c2cccc(F)c2)CC1	none
CCN(CC(=O)NCc1ccc(Cl)cc1)C(=O)c1cnc(Cl)c(Cl)c1	none
COc1ccc(CCN2C(=O)COc3ccccc3C2C(=O)NC(C)(C)C)cc1OC (centres undefined)	none (no result: CCR6 antag, APJ antag, Beta2AR agonist, APJ agonist)
COc1ccccc1NC(=O)c1cc2c(CO)cnc(C)c2oc1=Nc1ccc(OC)c(OC)c1	Beta2AR agonist 49
CC(C)(C)c1ccc(-c2cc(C(=O)NNC(=O)Nc3ccccc3)c3ccccc3n2)cc1	Beta2AR agonist 43
CCN(Cc1nc2ccccc2c(=O)[nH]1)C(=O)c1cc2c(s1)CCCCC2	none
CCOC(=O)C1=C(COC(=O)c2ccc(Br)c(S(=O)(=O)N3CCOCC3)c2)NC(=O)NC1C (centres undefined)	none (no result: APJ antag, APJ agonist)
Cn1c(=O)[nH]c(=O)c2c1nc(SCc1ccccc1Cl)n2CC(N)=O	none (no result: CCR6 antag)
